Measured values gathered from unrelated publications.
Protocols differ between the studies behind these lines.
Organism: Escherichia coli
Read-out: microbial growth

| Structure (SMILES) | assay | system | conditions | MIC |
| --- | --- | --- | --- | --- |
| C[n+]1c(/C=C/c2c[nH]c3ccccc23)cc(/C=C2\Sc3ccccc3N2CCCN2CCOCC2)c2ccccc21.[I-] | broth dilution | ATCCBAA2469 |  | 64 µg/mL |
| CNC(C)C1CCC(N)C(OC2C(N)CC(N)C(OC3OCC(C)(O)C(NC)C3O)C2O)O1 (stereo not shown) | broth dilution | R477100 |  | 6 µM |
| C[n+]1c(/C=C/c2ccc(O)cc2)cc(/C=C2\Sc3ccccc3N2CCCN2CCOCC2)c2ccccc21.[I-] | broth dilution | ATCCBAA2469 |  | 8 µg/mL |
| CCCCCCCCCCCC(=O)OC[C@H]1O[C@@H](n2cc(C)c(=O)[nH]c2=O)C[C@@H]1O | broth dilution |  |  | 2 µg/mL |
| C[C@H]1COc2c(N3CCN(C)CC3)c(F)cc3c(=O)c(C(=O)O)cn1c23 | broth dilution | ATCC25922 |  | 0.0156 µg/mL |
| Cc1cc(/C=C2\Sc3ccccc3N2CCCN2CCCCC2)c2ccccc2[n+]1C.[I-] | broth dilution | ATCCBAA2469 |  | 4 µg/mL |
| COC(=O)c1cc(-c2cccc(NC(=O)Nc3cccc(C(F)(F)F)c3)c2)on1 | broth dilution | ATCC25922 |  | > 64 µg/mL |
| Oc1cc(Cl)ccc1Oc1ccc(Cl)cc1Cl |  |  |  | > 3.2 µg/mL |
| Fc1c(F)c(F)c(F)c(F)c1F |  | ATCC25922 |  | > 250 µg/mL |
| CC(=O)C1=C(O)C(CC(C)C)NC1=O (stereo not shown) |  | K12, K12 |  | > 200 µg/mL |
| CN[C@H](CC(C)C)C(=O)N[C@H]1C(=O)N[C@@H](CC(N)=O)C(=O)N[C@H]2C(=O)N[C@H]3C(=O)N[C@H](C(=O)N[C@H](C(=O)O)c4cc(O)cc(O)c4-c4cc3ccc4O)[C@H](O)c3ccc(c(Cl)c3)Oc3cc2cc(c3O[C@@H]2O[C@H](CO)[C@@H](O)[C@H](O)[C@H]2O[C@H]2C[C@](C)(N)[C@H](O)[C@H](C)O2)Oc2ccc(cc2Cl)[C@H]1O |  | ATCC10798 |  | > 32 µg/mL |
| COc1cccc(OC)c1C(=O)N[C@@H]1C(=O)N2[C@@H]1SC(C)(C)[C@@H]2C(=O)O | broth dilution | ATCCBAA2469 |  | > 2050 µg/mL |
| COC(=O)c1cc(-c2cccc(NC(=O)Nc3ccc(C(F)(F)F)cc3)c2)on1 | broth dilution | ATCC25922 |  | > 64 µg/mL |
| Oc1cc(Cl)ccc1Oc1ccc(Cl)cc1Cl | broth dilution | MG1655 | clinical isolate | 0.5 µg/mL |
| CN[C@H](CC(C)C)C(=O)N[C@H]1C(=O)N[C@@H](CC(N)=O)C(=O)N[C@H]2C(=O)N[C@H]3C(=O)N[C@H](C(=O)N[C@H](C(=O)O)c4cc(O)cc(O)c4-c4cc3ccc4O)[C@H](O)c3ccc(c(Cl)c3)Oc3cc2cc(c3O[C@@H]2O[C@H](CO)[C@@H](O)[C@H](O)[C@H]2O[C@H]2C[C@](C)(N)[C@H](O)[C@H](C)O2)Oc2ccc(cc2Cl)[C@H]1O | broth dilution | ATCCBAA2469 |  | > 64 µg/mL |
| COC(=O)c1cc(-c2cccc(NC(=O)Nc3ccc(Cl)cc3Cl)c2)on1 | broth dilution | ATCC25922 |  | > 64 µg/mL |
| CCCCCCC#Cc1cncc(-c2nnc(Sc3ccc([N+](=O)[O-])cc3[N+](=O)[O-])n2C)c1 |  |  |  | ≥ 20 µg/mL |
| COC(=O)c1cc(-c2cccc(NC(=O)Nc3ccc(F)cc3)c2)on1 | broth dilution | ATCC25922 |  | > 64 µg/mL |
| CSc1ccc(/C=C/c2cc(/C=C3\Sc4ccccc4N3CCCN3CCCC3)c3ccccc3[n+]2C)cc1.[I-] | broth dilution | ATCCBAA2469 |  | 32 µg/mL |
